# Source: ChEMBL document CHEMBL1136924 (J Med Chem, 2009)
# Activity calls are given as the source filed them. The rule behind the calls is not given here.
# How the values were obtained:
# [1] = target: T1, 5-hydroxytryptamine receptor 3A (Rattus norvegicus, UniProt P35563); test: Displacement of [3H]LY278584 from 5HT3 receptor in rat cortical homogenate
# T1 sequence (P35563 whole entry): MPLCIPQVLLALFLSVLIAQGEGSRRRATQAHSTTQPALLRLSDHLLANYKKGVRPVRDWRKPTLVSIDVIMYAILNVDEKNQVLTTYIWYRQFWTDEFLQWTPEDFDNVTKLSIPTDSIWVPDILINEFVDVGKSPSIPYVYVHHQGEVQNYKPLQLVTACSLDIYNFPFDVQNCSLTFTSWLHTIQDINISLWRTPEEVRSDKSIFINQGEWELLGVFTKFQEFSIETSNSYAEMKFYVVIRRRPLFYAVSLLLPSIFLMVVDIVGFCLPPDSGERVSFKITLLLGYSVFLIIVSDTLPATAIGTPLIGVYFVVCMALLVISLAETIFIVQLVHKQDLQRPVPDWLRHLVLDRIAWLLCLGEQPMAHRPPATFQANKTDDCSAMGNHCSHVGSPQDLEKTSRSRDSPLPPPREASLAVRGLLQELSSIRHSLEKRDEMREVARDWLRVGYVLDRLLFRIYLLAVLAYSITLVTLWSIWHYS
# [2] = target: T2, 5-hydroxytryptamine receptor 1A (Rattus norvegicus, UniProt P19327); test: Displacement of [3H]8-OHDPAT from 5HT1A receptor in rat hippocampus; format: tissue-based
# T2 sequence (P19327 whole entry): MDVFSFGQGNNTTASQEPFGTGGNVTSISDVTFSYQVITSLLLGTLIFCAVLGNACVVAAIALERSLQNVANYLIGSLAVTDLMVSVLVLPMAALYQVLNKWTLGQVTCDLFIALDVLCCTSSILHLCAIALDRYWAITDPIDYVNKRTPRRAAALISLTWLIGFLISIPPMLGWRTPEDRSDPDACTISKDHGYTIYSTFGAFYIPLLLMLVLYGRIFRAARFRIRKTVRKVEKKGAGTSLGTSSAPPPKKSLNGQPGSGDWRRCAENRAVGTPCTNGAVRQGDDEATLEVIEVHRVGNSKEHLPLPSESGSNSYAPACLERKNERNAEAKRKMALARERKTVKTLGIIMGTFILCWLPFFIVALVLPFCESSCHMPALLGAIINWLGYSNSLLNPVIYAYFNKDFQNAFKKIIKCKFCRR
# [3] = target: 5-hydroxytryptamine receptor 2A (Rattus norvegicus, UniProt P14842); test: Displacement of [3H]ketanserin from 5HT2A receptor in rat cortex
# [4] = target: 5-hydroxytryptamine receptor 4 (Cavia porcellus, UniProt O70528); test: Displacement of [3H]GR-113808 from 5HT4 receptor in guinea pig striatum
# [5] = target: D(1A) dopamine receptor (Rattus norvegicus, UniProt P18901); test: Displacement of [3H]SCH-23390 from dopamine D1 receptor in rat striatum
# [6] = target: D(2) dopamine receptor (Rattus norvegicus, UniProt P61169); test: Displacement of [3H]spiperone from dopamine D2 receptor in rat striatum
# [7] = target: Muscarinic acetylcholine receptor; test: Displacement of [3H]QNB from muscarinic receptor in rat cortex
# [8] = target: T1, 5-hydroxytryptamine receptor 3A; test: Displacement of [3H]zacopride from 5HT3 receptor in rat cortex
# [9] = target: T3, 5-hydroxytryptamine receptor 3A (Cavia porcellus) (UniProt O70212); test: Agonist activity at 5HT3 receptor in voltage-stimulated guinea pig left atrium assessed as positive inotropic potency at 100 uM; format: functional, tissue-based; details: Cardiac atrium
# T3 sequence (whole entry): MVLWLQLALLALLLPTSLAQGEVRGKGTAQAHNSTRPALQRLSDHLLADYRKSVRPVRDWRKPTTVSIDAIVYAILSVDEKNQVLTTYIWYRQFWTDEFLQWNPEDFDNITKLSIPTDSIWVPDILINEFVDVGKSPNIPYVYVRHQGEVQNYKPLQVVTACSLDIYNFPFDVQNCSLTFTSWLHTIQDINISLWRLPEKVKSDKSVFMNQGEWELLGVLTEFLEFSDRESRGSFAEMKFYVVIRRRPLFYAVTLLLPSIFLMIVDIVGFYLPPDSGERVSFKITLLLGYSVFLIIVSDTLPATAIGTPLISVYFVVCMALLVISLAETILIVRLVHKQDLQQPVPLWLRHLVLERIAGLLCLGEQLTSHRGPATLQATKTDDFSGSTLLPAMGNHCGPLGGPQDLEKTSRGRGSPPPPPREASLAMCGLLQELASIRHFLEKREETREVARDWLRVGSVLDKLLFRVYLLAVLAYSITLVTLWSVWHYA
# Summary of the method: (§1)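 Guinea pig left and right atria were hung in a 15 mL bath of PSS (pH 7.4, 95% O2-5% CO2, 35 °C) with ketanserin 1 µM. The right atrium beat spontaneously; the left was paced at 1 Hz. Cumulative doses (0.1-100 µM; DMSO ≤0.3%) were added after 45-60 min stabilization. Rate or isometric force was recorded. EC50 came from Probit analysis, n≥4. Intrinsic activity was taken relative to 5-HT.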
# [10] = target: T3, 5-hydroxytryptamine receptor 3A (Cavia porcellus); test: Agonist activity at 5HT3 receptor in spontaneously beating guinea pig right atrium assessed as positive chronotropic potency at 100 uM; format: functional, tissue-based; details: Cardiac atrium; summary of the method: as §1
# [11] = target: T3, 5-hydroxytryptamine receptor 3A (Cavia porcellus); test: Agonist activity at 5HT3 receptor in guinea pig thoracic aorta assessed as positive contractility potency at 100 uM; format: functional, tissue-based
# Summary of the method: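 Guinea pig aortic helicoidal strips in PSS at 35 °C, aerated, under 1 g resting force, washed every 20 min for 1 h. Compounds added cumulatively 0.1-100 µM (DMSO vehicle); isometric contraction recorded.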
# [12] = target: T4, 5-hydroxytryptamine receptor 3A (Cavia porcellus, UniProt O70212); test: Antagonist activity at 5HT3 receptor in spontaneously beating guinea pig right atrium assessed as inhibition of serotonin-induced maximum response by noncompetitive binding assay; format: tissue-based, Cardiac atrium
# T4 sequence (O70212 whole entry): T3 sequence (whole entry)
# Summary of the method: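 Spontaneously beating guinea pig right atrium; 5-HT concentration-response curves (0.001-1.0 µM) before and after 30 min antagonist exposure at three concentrations. IC50 is inhibition of 50% of maximal 5-HT response, Probit analysis, n = 4-6.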
# [13] = test system: Rattus norvegicus; test: Antagonist activity at 5HT3 receptor in iv dosed urethane-anesthetized Sprague-Dawley rat assessed as inhibition of 1-phenylbiguanide-induced bradycardia administered 5 mins before 1-phenylbiguanide challenge measured after 5 to 30 mins post-treatment by von Bezold-Jarisch reflex test; format: functional; details: read-out: ID50 (the source's name)
# D(2) dopamine receptor, sequence (P61169 whole entry): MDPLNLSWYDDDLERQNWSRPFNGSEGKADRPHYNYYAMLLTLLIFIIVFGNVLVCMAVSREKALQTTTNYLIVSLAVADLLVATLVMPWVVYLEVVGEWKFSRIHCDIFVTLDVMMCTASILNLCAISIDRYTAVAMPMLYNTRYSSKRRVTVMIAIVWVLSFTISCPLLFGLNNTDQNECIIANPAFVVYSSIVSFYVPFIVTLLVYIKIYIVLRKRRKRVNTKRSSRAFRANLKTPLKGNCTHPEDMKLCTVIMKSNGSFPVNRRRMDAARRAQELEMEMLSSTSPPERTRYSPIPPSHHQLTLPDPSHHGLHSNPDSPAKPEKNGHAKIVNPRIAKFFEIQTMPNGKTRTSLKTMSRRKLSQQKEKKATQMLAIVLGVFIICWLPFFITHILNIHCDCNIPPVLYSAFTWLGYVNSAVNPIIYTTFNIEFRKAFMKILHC
# 5-hydroxytryptamine receptor 4, sequence (O70528 whole entry): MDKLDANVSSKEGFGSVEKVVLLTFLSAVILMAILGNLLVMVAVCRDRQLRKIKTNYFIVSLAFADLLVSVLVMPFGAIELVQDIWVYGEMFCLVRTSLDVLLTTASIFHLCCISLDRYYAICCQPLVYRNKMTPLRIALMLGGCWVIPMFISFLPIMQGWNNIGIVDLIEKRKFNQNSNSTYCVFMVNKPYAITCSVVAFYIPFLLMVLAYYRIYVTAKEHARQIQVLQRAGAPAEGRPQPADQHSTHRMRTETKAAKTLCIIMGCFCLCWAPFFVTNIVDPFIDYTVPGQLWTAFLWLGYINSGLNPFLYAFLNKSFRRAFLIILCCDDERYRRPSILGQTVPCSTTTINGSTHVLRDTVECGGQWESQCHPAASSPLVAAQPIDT
# D(1A) dopamine receptor, sequence (P18901 whole entry): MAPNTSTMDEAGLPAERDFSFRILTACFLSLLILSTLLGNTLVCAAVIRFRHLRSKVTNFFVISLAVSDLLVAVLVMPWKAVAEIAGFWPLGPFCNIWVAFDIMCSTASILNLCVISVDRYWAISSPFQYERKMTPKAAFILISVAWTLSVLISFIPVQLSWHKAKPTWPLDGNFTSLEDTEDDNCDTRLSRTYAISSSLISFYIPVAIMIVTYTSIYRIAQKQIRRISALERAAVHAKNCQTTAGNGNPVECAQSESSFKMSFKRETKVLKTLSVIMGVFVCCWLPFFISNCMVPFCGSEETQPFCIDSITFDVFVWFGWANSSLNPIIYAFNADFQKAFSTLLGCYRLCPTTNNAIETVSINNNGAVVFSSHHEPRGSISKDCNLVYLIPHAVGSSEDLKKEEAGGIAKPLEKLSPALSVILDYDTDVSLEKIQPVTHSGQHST
# 5-hydroxytryptamine receptor 2A, sequence (P14842 whole entry): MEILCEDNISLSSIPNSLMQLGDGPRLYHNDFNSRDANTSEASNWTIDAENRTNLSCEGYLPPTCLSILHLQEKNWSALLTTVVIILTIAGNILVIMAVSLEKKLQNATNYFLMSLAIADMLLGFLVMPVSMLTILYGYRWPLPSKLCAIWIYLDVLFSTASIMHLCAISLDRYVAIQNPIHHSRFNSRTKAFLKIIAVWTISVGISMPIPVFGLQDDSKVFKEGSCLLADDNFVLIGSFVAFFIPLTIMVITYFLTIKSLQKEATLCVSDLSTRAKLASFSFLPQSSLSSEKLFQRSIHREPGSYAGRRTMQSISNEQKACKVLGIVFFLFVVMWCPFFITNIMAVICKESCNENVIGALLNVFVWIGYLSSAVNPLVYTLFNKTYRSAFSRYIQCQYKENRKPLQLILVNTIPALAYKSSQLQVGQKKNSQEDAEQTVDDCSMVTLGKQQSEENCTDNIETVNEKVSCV
compound,measurement,setting,value
CS(=O)(=O)NC(=O)CN1CCN(c2nc3cc(F)ccc3n3cccc23)CC1,Ki,[1],0.246 µM
O=C(O)CN1CCN(c2ccc3ccccc3n2)CC1,Ki,[1],0.0112 µM
same,Ki,[2],> 10 µM
same,Ki,[3],> 10 µM
same,Ki,[4],5.75 µM
same,Ki,[5],> 10 µM
same,Ki,[6],0.919 µM
same,Ki,[7],> 10 µM
Fc1ccc2c(c1)nc(N1CCN(Cc3nnn[nH]3)CC1)c1cccn12,Ki,[1],0.065 µM
Cc1cccc2nc(N3CCN(C)CC3)c3cccn3c12,Ki,[8],0.0008 µM
same,Ki,[2],> 10 µM
Fc1ccc2c(c1)nc(N1CCN(Cc3nnc[nH]3)CC1)c1cccn12,Ki,[1],0.0034 µM
same,pD2,[9],inactive
same,pD2,[10],inactive
same,pD2,[11],inactive
same,IC50,[12],8.51 µM
O=C(O)CN1CCN(c2nc3cc(O)ccc3n3cccc23)CC1,Ki,[1],0.0021 µM
O=C(CN1CCN(c2nc3cc(F)ccc3n3cccc23)CC1)NO,Ki,[1],0.0022 µM
same,ED50,[13],0.05 mg/kg
"NC(CO)C(=O)N1CCN(c2nc3cc(F)ccc3n3cccc23)CC1 (single isomer, unassigned)",Ki,[1],0.237 µM
Cc1cccc2nc(N3CCN(C(C(=O)O)c4ccccc4)CC3)c3cccn3c12 (stereo unspecified),Ki,[1],0.044 µM
